Measurements: ChEMBL document CHEMBL3259818, “Tomensides A-D, new antiproliferative phenylpropanoid sucrose esters from Prunus tomentosa leaves” (Bioorg Med Chem Lett, 2014)

Experiments:
Type in all cases: functional, cell-based
A549 = assay: Cytotoxicity against human A549 cells after 2 days by MTT assay; conditions: A549, 48 h
Outline: (§1)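 Cells grown in RPMI-1640 and seeded in 96-well plates for 4 h before sample addition. Test samples were tested at four concentrations, with 37 °C incubation for 2 days. MTT solution (5 mg/mL) was then added for a further 4 h. Formazan was dissolved in 10% SDS in 0.01 M HCl and absorbance read at 550 nm. IC50 determined; 5-fluorouracil served as positive control.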

HeLa = assay: Cytotoxicity against human HeLa cells after 2 days by MTT assay; conditions: 48 h; outline: as §1
HT-29 = assay: Cytotoxicity against human HT-29 cells after 2 days by MTT assay; conditions: HT-29, 48 h; outline: as §1
MCF7 = assay: Cytotoxicity against human MCF7 cells after 2 days by MTT assay; conditions: MCF7, 48 h; outline: as §1

COc1cc(/C=C/C(=O)O[C@H]2[C@H](O)[C@@H](CO)O[C@@]2(COC(C)=O)O[C@H]2O[C@H](COC(C)=O)[C@@H](O)[C@H](O)[C@H]2OC(C)=O)ccc1O
IC50 (A549): 450 nM
IC50 (HeLa): 1090 nM
IC50 (HT-29): 460 nM
IC50 (MCF7): 770 nM

CC(=O)OC[C@H]1O[C@H](O[C@]2(COC(C)=O)O[C@H](CO)[C@@H](O)[C@@H]2OC(=O)/C=C/c2ccc(O)cc2)[C@H](O)[C@@H](OC(C)=O)[C@@H]1O
IC50 (A549): 2560 nM
IC50 (HeLa): 1330 nM
IC50 (HT-29): 2100 nM
IC50 (MCF7): 1440 nM

O=c1[nH]cc(F)c(=O)[nH]1 [FLUOROURACIL]
IC50 (HT-29): 17200 nM

CC(=O)OC[C@H]1O[C@H](O[C@]2(COC(C)=O)O[C@H](CO)[C@@H](O)[C@@H]2OC(=O)/C=C/c2ccc(O)cc2)[C@H](OC(C)=O)[C@@H](O)[C@@H]1O
IC50 (A549): 3200 nM
IC50 (HeLa): 2490 nM
IC50 (HT-29): 3960 nM
IC50 (MCF7): 3440 nM

CC(=O)OC[C@H]1O[C@H](O[C@]2(COC(C)=O)O[C@H](CO)[C@@H](O)[C@@H]2OC(=O)/C=C/c2ccc(O)cc2)[C@H](O)[C@@H](O)[C@@H]1OC(C)=O
IC50 (A549): 490 nM
IC50 (HeLa): 970 nM
IC50 (HT-29): 1480 nM
IC50 (MCF7): 1220 nM

CC(=O)OC[C@H]1O[C@H](O[C@]2(COC(C)=O)O[C@H](CO)[C@@H](OC(C)=O)[C@@H]2OC(=O)/C=C/c2ccc(O)cc2)[C@H](O)[C@@H](O)[C@@H]1O
IC50 (A549): 290 nM
IC50 (HeLa): 110 nM
IC50 (HT-29): 180 nM
IC50 (MCF7): 620 nM

CC(=O)OC[C@H]1O[C@H](O[C@]2(CO)O[C@H](CO)[C@@H](O)[C@@H]2OC(=O)/C=C/c2ccc(O)cc2)[C@H](OC(C)=O)[C@@H](OC(C)=O)[C@@H]1O
IC50 (A549): 1120 nM
IC50 (HeLa): 4320 nM
IC50 (HT-29): 2450 nM
IC50 (MCF7): 980 nM

CC(=O)OC[C@H]1O[C@H](O[C@]2(CO)O[C@H](CO)[C@@H](O)[C@@H]2OC(=O)/C=C/c2ccc(O)cc2)[C@H](O)[C@@H](OC(C)=O)[C@@H]1OC(C)=O
IC50 (A549): 1470 nM
IC50 (HeLa): 3800 nM
IC50 (HT-29): 2780 nM
IC50 (MCF7): 2930 nM
